Screening data as filed in PubChem.
CFTR F508del cor: correctors of CFTR F508del function in bronchial epithelial cells. CFBE cells, YFP halide quenching; stimulated with forskolin plus potentiator P3; % fluorescence drop versus neutral controls. activity (quench increase), % at 7.58 µM. 350,000 compounds, 0.36% hits;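 active = mean added fluorescence quench of at least 8% versus neutral control, with both replicates also reaching 8%; inconclusive = only one of the mean or replicate conditions met; inactive = mean below 8% and not both replicates reaching 8%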;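 also: cells transiently co-express mutant CFTR-F508del with the halide-sensitive YFP; corrector assay measuring rescue of mutant channel to the surface after 24 h compound exposure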
PGC1a acetyl inh: lowers PGC1a acetylation signal in U2OS cells; 350,000 compounds, 0.17% hits; inhibition, % at 15.6 µM; AlphaScreen anti-acetyl-lysine; with virally co-expressed GCN5 acetyltransferase;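 active = every replicate shows inhibition of at least 40%; inconclusive = mean inhibition at least 40% but some replicate below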
PAX8 reporter: inhibitors of PAX8 transcriptional activity in RMG-I cells; RMG-I TPO-luciferase reporter, SteadyGlo, 24 h; inhibition, % at 12.6 µM; 360,000 compounds, 1.2% hits; AID 652154;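 active = mean replicate inhibition at least 60% with every replicate also reaching 60%; inconclusive = only one of the two criteria is met; inactive = mean below 60% and not all replicates reaching 60%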;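 also: luciferase light reporting Pax8 driven TPO promoter activity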
FN deposition inh: fibronectin deposition inhibition; AH1F fibroblasts, Alexa488-fibronectin deposition fluorescence, overnight; inhibition, % at 12.6 µM; 350,000 compounds, 0.086% hits; AID 743247;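 active = mean inhibition across replicates of 30% or more, regardless of how many single replicates reach that level; inconclusive = mean under 30% yet at least half of replicates reach 30%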
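Material: AH1F fibroblasts assembling fluorescent fibronectin matrix; amount: 10000 AH1F cells/well; medium: DMEM, 2% serum; reagent: Alexa488-fibronectin, 24 nM final in well; dosing: single compound dose, delivered by pin transfer; incubation: 1 h adhesion, overnight exposure; detection: fluorescence after three HBSS washes, excitation 485 nm, emission 525 nm; measure: fibronectin deposition inhibition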
Env fusion inh: inhibitors of HIV Env-mediated cell fusion; HeLa-JRFL Env/CEM21 cell fusion, luciferase; inhibition, % at 12.3 µM; 360,000 compounds, 1.1% hits;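 active = mean replicate inhibition score of at least 50 and every replicate individually at or above 50; inconclusive = only one of the two criteria met; inactive = mean below 50 and not all replicates reaching 50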
EWS-Fli block: blocks EWS/Fli oncoprotein-driven transcription | A673 NR0B1-luciferase reporter, viability-normalised | 350,000 compounds, 0.67% hits | AID 651661 | inhibition, % at 12.6 µM;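 active = mean inhibition of at least 50% after viability correction, with every replicate also passing that limit; inconclusive = mean reaches 50% but only one of two replicates passes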;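 also: firefly luciferase signal divided by Alamar Blue viability fluorescence both relative to DMSO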
Hits are given with their value; - = inactive; ? = inconclusive; . = no result given; [ ] = another dose, or the depositor's remark. Sampled rows, rich in hits. Any-hit rate of the full collection: about 2.3%.

SMILES	CFTR F508del cor	PGC1a acetyl inh	PAX8 reporter	FN deposition inh	Env fusion inh	EWS-Fli block
CCOC1=C2CN(S(=O)(=O)c3ccc(C)cc3)[C@H](c3ccccc3)C[C@@H]2N(S(=O)(=O)c2ccccc2)[C@H](c2ccccc2)C1	-	-	-	-	.	-
COc1ccc(C(=O)Nc2ccc3c4c(cccc24)CC3)cc1	.	86	.	-	-	.
COc1ccc(S(=O)(=O)Nc2ccc3c(c2)C(=O)N([C@H](C)CO)C[C@@H](C)[C@@H](CN(C)C(=O)Nc2cccc4ccccc24)OCCCC[C@@H](C)O3)cc1	-	-	-	.	-	-
O=C(NC12CC3CC(CC(C3)C1)C2)OCCNC1CCCCC1	-	.	-	-	76.6	-
Cc1ccc(-c2c[n+]3c(n2-c2ccccc2)SCC3)cc1	-	-	-	-	59.0	-
COc1ccc(CN2C(=O)c3cccnc3C2Nc2ccc(OC)c(Cl)c2)cc1 (stereo unspecified)	-	-	.	.	.	-
C[C@@H]1CN([C@@H](C)CO)C(=O)c2cc(NS(=O)(=O)c3ccc(F)cc3)ccc2O[C@@H](C)CCCCO[C@H]1CN(C)CC1CCCCC1	-	-	-	.	-	-
OC(c1ccccc1)(c1ccccc1)C1CCN(CCCOc2ccc(-c3ccc(F)cc3F)cc2)CC1	-	.	-	-	63	-
CS(=O)(=O)N1[C@@H]2c3ccc(C4=CCCC4)c(=O)n3C[C@@H]2[C@@H](CO)[C@@H]1C(=O)NCCc1ccncc1	.	.	-	.	-	-
CCCN1C[C@H](C)[C@@H](OC)CN(C)C(=O)c2cc(NC(=O)NC3CCCC3)ccc2OC[C@H]1C	.	.	.	-	.	.
CCC(=O)Nc1ccc2c(c1)OC[C@@H](C)N(C(=O)Cc1ccccn1)C[C@H](C)[C@H](OC)CN(C)C2=O	.	.	.	-	.	.
COc1ccc(Nc2nc(-c3cccs3)cs2)c(OC)c1	.	-	.	-	-	.
CCOC(=O)C(C)n1cnc2c(nnn2-c2ccc(OC)cc2)c1=O (stereo unspecified)	.	-	.	-	-	.
C[C@@H]1CCCCO[C@@H](CN(C)Cc2ccccc2)[C@@H](C)CN([C@@H](C)CO)C(=O)c2cc(NS(=O)(=O)c3ccc(Cl)cc3)ccc2O1	-	-	75.6	-	-	-
O=C(Nc1cccc(Cl)c1)Nc1nnc(-c2ccncc2)s1	-	.	103.5	-	56.6	-
COc1ccc2[nH]c(-c3cccc(F)c3)cc(=O)c2c1	-	-	-	-	-	-
COC(=O)[C@]12C[C@H](CC(=O)NCc3cccc4ccccc34)C(=O)N(Cc3ccc4c(c3)OCO4)C1=C[C@H](C(C)(C)C)O[C@@H]2C	-	.	-	-	56	-
COc1cccc(CN2[C@H](CO)[C@H](c3ccccc3)C23CN(Cc2ccccc2OC)C3)c1	.	.	.	-	.	.
COc1ccc2c3c([nH]c2c1)[C@H](CO)N(Cc1ccccc1OC)CC31CN(S(C)(=O)=O)C1	-	-	.	.	.	-
Cn1nnnc1N=N/C(=N/Nc1ccccc1)c1ccccc1	12.6	-	-	-	-	-
C[C@@H]1CN([C@@H](C)CO)C(=O)c2ccccc2-c2ccccc2CO[C@@H]1CN(C)Cc1ccc(Cl)c(Cl)c1	-	.	71.0	-	-	-
O=[N+]([O-])c1ccc2nc(SCc3cn4ccccc4n3)[nH]c2c1	.	.	102.2	-	-	-
O=C(Nc1ccccc1F)N[C@@H]1CC[C@H](CCNC(=O)C2CCC2)O[C@@H]1CO	-	-	-	.	-	-
COC(=O)[C@]12C[C@H](CC(=O)NCCc3ccccc3OC)C(=O)N(Cc3ccc4c(c3)OCO4)C1=C[C@H](C(C)(C)C)O[C@@H]2C	-	.	-	-	-	-
COc1ccc(/C=N/NC(=S)Nc2cccc(C(=O)O)c2)cc1	-	.	-	-	-	-
SMILES	CFTR F508del cor	PGC1a acetyl inh	PAX8 reporter	FN deposition inh	Env fusion inh	EWS-Fli block
O=C(Oc1c(-c2ccccc2)oc2ccccc2c1=O)c1ccccc1	.	-	.	-	-	.
O=C1NC[C@@H](c2ccccc2)OC(=O)[C@H](Cc2ccc(F)cc2)C/C=C\C[C@H]1CC(=O)N(CCO)Cc1ccccc1	-	-	-	-	-	-
CCCCCCCCN1C(=O)[C@H](CC(=O)NCc2ccc(OC)c(OC)c2)C[C@@]2(C(=O)OCC)CCC=C12	-	.	-	-	-	-
CCC(=O)N1[C@H](CO)[C@@H](c2ccccc2)C12CN(C(=O)c1ccc(F)cc1)C2	-	-	-	.	.	-
O=C(C[C@@H]1C[C@H]2c3cc(NC(=O)CC4CC4)ccc3O[C@H]2[C@H](CO)O1)NCc1ccc2c(c1)OCO2	-	-	-	-	-	-
COc1ccc(CN(C)C[C@@H]2Oc3ccc(NC(=O)NC(C)C)cc3CC(=O)N([C@@H](C)CO)C[C@@H]2C)cc1	-	-	-	.	.	.
Cc1ccc(C(=O)Nc2cccc(C(F)(F)F)c2)cc1Nc1cnccn1	10.3	-	-	-	-	-
CCCn1c(NC(=O)c2ccccc2)nc2ccccc21	.	-	.	.	.	.
C[C@H](CO)N1C[C@H](C)[C@H](CN(C)S(=O)(=O)c2cccs2)OCCCC[C@H](C)Oc2ccc(NC(=O)NC3CCCCC3)cc2C1=O	-	-	103.7	.	-	-
C[C@H](CO)N1C[C@H](C)[C@@H](CN(C)C(=O)Nc2ccc(F)cc2)OCc2ccccc2-c2c(n(C)c3ccccc23)C1=O	-	-	100	-	58[16.7 µM]	-
C[C@H]1COCc2cn(nn2)CC[C@@H](Cc2ccccc2)C(=O)N1	.	.	.	-	.	.
CC(=O)Nc1ccc2c(c1)C(=O)N(C)C[C@H](C)[C@@H](CN(C)S(C)(=O)=O)O2	.	.	.	-	.	.
CCCn1nc(C(=O)Nc2ccc3nc(N4CCOCC4)sc3c2)ccc1=O	-	.	-	-	85.3	-
C[C@H]1CN([C@@H](C)CO)C(=O)c2cc(-c3ccccc3F)cnc2O[C@@H]1CN(C)C(=O)CN(C)C	-	-	.	-	-	-
COc1ccc2c(c1)[C@H]1[C@H](CO2)[C@H](c2ccccc2)[C@]2(C)C(=O)Nc3cc(C)ccc3C(=O)N12	-	-	-	-	.	-
COc1ccc(S(=O)(=O)N2CCCCC2)cc1NC(=O)CCCOc1ccc(C)cc1	-	-	-	-	70.5	-
Cc1c(CCOC(=O)CC23CC4CC(CC(C4)C2)C3)sc[n+]1CC(=O)c1ccc(Br)cc1	.	-	.	-	61.4	.
O=c1cc(-c2ccccc2)[nH]c2cc(Cl)ccc12	-	.	-	-	-	59.4
C[C@@H]1CN([C@H](C)CO)C(=O)c2cc(NC(=O)Nc3ccccc3)ccc2O[C@@H](C)CCCCO[C@H]1CN(C)Cc1ccc(Cl)c(Cl)c1	-	-	104	-	?	-
CCOC(=O)C(C(C)=O)c1c(Br)c(O)c(O)c2c(C(=O)c3ccc(C)cc3)coc12 (stereo unspecified)	.	-	.	-	108.2	.
O=C(Nc1ccc(N2CCOCC2)cc1N1CCOCC1)c1ccc([N+](=O)[O-])cc1	.	-	.	.	.	.
C[C@H](CO)N1C[C@H](C)[C@H](CN(C)Cc2ccc(F)cc2)OCc2ccccc2-c2ccccc2C1=O	-	-	-	-	56.7[16.7 µM]	-
CC(=NNC(=S)N1CCC1)c1ccccn1	-	-	94	-	-	-
